Compound activity from PubChem BioAssay.
Insulin prom act = TRM-6 insulin promoter activation; actives 0.81% (n = 130,000); TRM-6 cells (human fetal islet line), insulin promoter eGFP reporter, imaging; plate-scaled: unstimulated 0, stimulated control 100; activation, % at 2 µM;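 active = activation at 2 µM above a set limit, confirmed on inspection of the cell images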;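 also: share of cells whose green reporter signal exceeds an intensity cutoff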
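test system = TRM-6 insulin promoter–eGFP reporter cells | benchmarks = stimulated versus unstimulated wells as plate controls | read-out basis = percent cells above green-intensity threshold, converted to percent activation versus plate controls | detection = fixed-cell fluorescence microscopy, eGFP plus Hoechst | incubation = tamoxifen pre-incubation 15 h overnight, then compound exposure 48 h at 37 °C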
Numbers without * were called inactive; [ ] = dose if it differs, or a comment. This excerpt belongs to a sample that is enriched for hits.

SMILES	Insulin prom act
O=C1NC(=S)S/C1=C/c1ccc(N2CCOCC2)o1	140.6
CC1Cc2cc(/C(O)=C3/C(=O)C(=O)N(CCN4CCOCC4)C3c3cccc(O)c3)ccc2O1 (centres undefined)	466.7*
O=C(CN1C(=O)NC2(CCCCC2)C1=O)Nc1ccccc1Cl	0.0
CCOP(=O)(c1ccccc1)C(O)c1ccccc1 (centres undefined)	-3.3
COc1ccc(CNS(=O)(=O)c2cc(OCC(N)=O)c(C)cc2Cl)cc1	-7.0
COc1ccc(-c2nnn(CC(=O)N(CC(=O)NCCC(C)C)c3ccccc3)n2)cc1OC	0.0
COCC(=O)N(c1ccccc1)C(C)C(=O)OC (centres undefined)	-5.9
CCc1ccc(NC(=O)CSc2ccccn2)cc1	104.8
COc1ccc(CCNC(=O)CCc2ccc(S(=O)(=O)NC(C)C)cc2)cc1	-71.4
CCN(CC)S(=O)(=O)c1ccc(Cl)c(C(=O)OC)c1	2.7
COc1ccccc1Nc1nnc(C)c(=O)[nH]1	-6.7
Cc1nccn1-c1cc(C(C)(C)C)nc2c(-c3ccccc3)cnn12	-3.7
O=C(COc1ccccc1)N1CCc2ccccc21	-2.0
CCOC(=O)c1sc2nc(C)c3c(c2c1N)CC(C)(C)OC3	-8.6
CCN1CCN(C2=CC3=CC(=C(C#N)C#N)CCC3CC2)CC1 (centres undefined)	614.3*[fluoresces]
CCOC(=O)c1ccc(NC(=O)CSc2nc3cccnc3n2C)cc1	-81.8
CCc1nnc(NC(=O)c2ccc3c(c2)C(=O)N(C(C)(C)C)C3=O)s1	-5.4
Cc1ccc(SC(C)C(=O)NCC(C)C)cc1 (centres undefined)	518.8*
Cc1c(OCc2ccc([N+](=O)[O-])cc2)ccc2c3c(c(=O)oc12)CCC3	193.8
CCCN1C(=O)c2ccc(C(=O)Nc3nccs3)cc2C1=O	475.0*
Cc1ccc(NC(=O)CSCC(=O)Nc2ncc3c(n2)CC(c2ccco2)CC3=O)cc1 (centres undefined)	2.7
Cc1nc(SCCOc2ccccc2F)[nH]c(=O)c1Cc1ccccc1	0.0
O=[N+]([O-])c1ccc(COc2ccc(CNc3ccccc3)cc2)cc1	0.0
CCN(CCNC(=O)CN1CCN(Cc2ccc(Cl)cc2)C1=O)c1ccccc1	0.0
Cc1[nH]nc2ncc(C(=O)c3ccccc3O)cc12	-80.0
SMILES	Insulin prom act
CCN1/C(=C/C=C/C=C/c2sc3ccccc3[n+]2CC)Sc2ccccc21	354.5*
CCOc1ccc(NC(=O)CCNS(=O)(=O)c2ccc3c(c2)c(=O)n(C)c(=O)n3C)cc1	-9.1
COc1ccc(/C=N/n2c(N)nc3ccccc32)cc1OC	-75.0
CCc1c(C)c(C#N)c2nc3ccccc3n2c1N1CCN(c2cc(C)ccn2)CC1	-2.8
CN(CCO)c1c2c(nc3cc(-c4cccc(F)c4)nn13)CCCC2	94.6*
Cc1ccc(CNC(=O)C(CCC(N)=O)NC(=O)OCc2ccccc2)cc1 (centres undefined)	5.3
NC(=O)c1ccsc1NC(=O)Cc1ccc([N+](=O)[O-])cc1	-7.1
CCCCC(=O)Nc1ccc(NC(=O)c2ccc(C)c([N+](=O)[O-])c2)cc1OC	7.9
O=[N+]([O-])c1ccc(NC(=S)N2CCc3ccccc3C2)cc1	-3.2
Cc1cc(/C=C2/C(=O)N(C)C(=S)N2C)ccc1N1CCCC1	376.2*
N#CCCn1cc(C(=O)Nc2ccccc2Br)c(-c2cccs2)n1	457.1*
CCn1ncc(C2=NOC(C(=O)Nc3cccc(O)c3)C2)c1C (centres undefined)	0.0
Fc1cccc(-c2cc3nc4c(c(N5CCC6(CC5)OCCO6)n3n2)CCCC4)c1	-3.8
CCOC(=O)N1CCN(C(=O)CSc2ncccn2)CC1	185.7*
COc1ccc(C(=O)N2CCC(c3ccccc3)CC2)c(OC)c1OC	5.6
COc1ccccc1-n1c(C)cc(C=O)c1C	-6.7
Cc1cc(C)n(-c2cc(N3CCN(S(=O)(=O)c4ccc(Cl)cc4)CC3)ccc2[N+](=O)[O-])n1	3.3
Cc1nn(C)c(Cl)c1C(=O)NCC(=O)NCc1ccccc1	0.0
O=C(NNC(=O)[C@@H]1CCCC[C@@H]1C(=O)O)Nc1ccccc1	-9.4
Cc1ccc(C(=O)Nc2ccc3c(c2)OCO3)cc1	5.4
CCCc1nn2c(=O)c(C(c3cccc(Cl)c3)c3c(O)nc4sc(CCC)nn4c3=O)c(O)nc2s1	3.3
Cc1csc(NC(=O)c2ccccc2C(=O)O)n1	6.9
Cn1c(NCc2c(O)ccc3ccccc23)nc2ccccc21	-6.9
Cn1c(SCC2CCCO2)nnc1-c1ccc([N+](=O)[O-])cc1 (centres undefined)	0.0
CC1CCCC(n2c(=S)[nH]c3ccccc3c2=O)C1C (centres undefined)	-7.0
SMILES	Insulin prom act
O=[N+]([O-])c1cc(S(=O)(=O)N2CCCC2)ccc1SCCO	127.3
COc1cc(NC(=O)Cc2ccccc2OC)cc(OC)c1	435.3*
C=CCOc1c(Br)cc(/C=N/Nc2ccc(C(=O)O)cc2)cc1OCC	106.7
COc1ccccc1CC(=O)Nc1cc(Cl)ccc1O	-4.7
Cc1cc(C)n(CC(=O)n2c3ccccc3c3ccccc32)n1	-3.7
CCOc1ccc(C(CC(=O)O)n2cnnn2)cc1 (centres undefined)	9.1
O=C(c1ccc(-c2ccccc2)cc1)N1CCCC1	9.7
N/C(=N\OC(=O)CCc1ccccc1)c1ccc(Br)cc1	9.7
CCOC(=O)c1cnc(SC)nc1Sc1cc(Cl)ccc1Cl	4.9
OC(CNCC1CCCO1)Cn1c2ccc(Cl)cc2c2cc(Cl)ccc21 (centres undefined)	88.9*
CCOc1ccccc1NC(=S)NNS(=O)(=O)c1c(C)cc(C)cc1C	8.1
COC(=O)C1=C(CSc2nc3ccccc3s2)NC(=O)NC1c1ccc(F)cc1 (centres undefined)	0.0
OCC[C@H]1C[C@H](O)[C@@H](O)[C@@]2(CCCCO2)O1	0.0
Cc1ccc(S(=O)(=O)N(C)C)cc1NC(=S)NC(=O)C12CC3CC(CC(C3)C1)C2	387.5*
COc1ccc(Br)cc1C(=O)Nc1ccc(N2CCN(S(C)(=O)=O)CC2)cc1	356.3
CCN(CC)C1=CC2=CC(=C(C#N)C#N)CCC2CC1 (centres undefined)	525.0*
COc1ccc(C(=O)Nc2ccc(Cl)cc2C(=O)N2CCCC(C)C2)cc1 (centres undefined)	-9.9
CCOC(=O)c1cc(-c2ccccc2)n(CCC(=O)N2CCN(c3ccccn3)CC2)c1C	9.4
Cc1ccc(S(=O)(=O)CCC(=O)N2CCc3ccccc32)cc1	3.6
CN(C)C=Nc1c(Br)cc(Br)c2nonc12	203.0*
CCCc1ccc(C(C)NC(=O)c2cnccn2)cc1 (centres undefined)	8.6
COc1cc(-c2nc(Cc3c(F)cccc3Cl)no2)cc(OC)c1OC	-70.0
O=C(CC1Sc2ccccc2NC1=O)c1ccc(Br)cc1 (centres undefined)	7.9
CCc1ccc(-c2nc(CN3CCCC(C(=O)NCCc4ccc(OC)c(OC)c4)C3)c(C)o2)cc1 (centres undefined)	121.4*
CCCCN1C(=O)C(O)(CC(=O)c2c(C)coc2C)c2ccccc21 (centres undefined)	2.3
COc1ccc(OCC(=O)N/N=C(/C)Cc2ccccc2)cc1	0.0
COc1ccc(OC)c2[nH]c(=O)c(CCNC(=O)c3ccc(Br)o3)cc12	-85.7
O=C(CCC(=O)OCCCC(F)(F)C(F)(F)F)Nc1ccccc1	-9.4
O=C(c1cc(Sc2cccc(Cl)c2)nc2ccccc12)N1CCN(c2ccccn2)CC1	136.4
